Test results published in ChEMBL document CHEMBL4152256, “Structure-activity relationship of new antimalarial 1-aryl-3-susbtituted propanol derivatives: Synthesis, preliminary toxicity profiling, parasite life cycle stage studies, target exploration, and targeted delivery” (Eur J Med Chem, 2018).

Assays:
Plasmodium falciparum [1] = experiment: Antiplasmodial activity against multidrug-resistant Plasmodium falciparum FCR-3 by [3H]-hypoxanthine incorporation assay; assay type: functional, organism-based, FCR-3/Gambia
How it was run: (§1)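 Blood-stage P. falciparum 3D7 and FCR-3 were tested by a modified [3H]-hypoxanthine incorporation assay. Chloroquine was the reference in all runs.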

Plasmodium falciparum [2] = experiment: Antiplasmodial activity against chloroquine-sensitive Plasmodium falciparum 3D7 by [3H]-hypoxanthine incorporation assay; assay type: functional, organism-based; how it was run: as §1
[3] = Cytotoxicity against human HepG2A16 cells by MTT assay; assay type: cell-based
How it was run: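 MTT viability assay on HepG2-A16 cells, giving CC50 values.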

[4] = Selectivity index, ratio of CC50 for human HepG2A16 cells by MTT assay to IC50 for multidrug-resistant Plasmodium falciparum FCR-3; assay type: toxicity
How it was run: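 HepG2-A16 human hepatoma cells were tested by MTT viability assay to give CC50. Blood-stage activity was measured against the multidrug-resistant P. falciparum FCR-3 strain by [3H]-hypoxanthine incorporation to give IC50. SI = CC50 HepG2 / FCR-3 IC50.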

[5] = Genotoxicity in Salmonella typhimurium TA1535 harboring pSK1002 assessed as survival at 0.125 mg/ml in absence of Sprague-Dawley rat liver S9 fraction after by SOS/umu assay relative to control; assay type: toxicity, organism-based; conditions: salmonella enterica subsp. enterica serovar typhimurium, read-out: Survival
[6] = Genotoxicity in Salmonella typhimurium TA1535 harboring pSK1002 assessed as umu gene induction at 0.125 mg/ml in absence of Sprague-Dawley rat liver S9 fraction after by SOS/umu assay relative to control; assay type: toxicity, organism-based; conditions: salmonella enterica subsp. enterica serovar typhimurium, read-out: FC
[7] = Genotoxicity in Salmonella typhimurium TA1535 harboring pSK1002 assessed as survival at 0.125 mg/ml in presence of Sprague-Dawley rat liver S9 fraction after by SOS/umu assay relative to control; assay type: toxicity, organism-based; conditions: salmonella enterica subsp. enterica serovar typhimurium, read-out: Survival
[8] = Genotoxicity in Salmonella typhimurium TA1535 harboring pSK1002 assessed as umu gene induction at 0.125 mg/ml in presence of Sprague-Dawley rat liver S9 fraction after by SOS/umu assay relative to control; assay type: toxicity, organism-based; conditions: salmonella enterica subsp. enterica serovar typhimurium, read-out: FC
[9] = Genotoxicity in Salmonella typhimurium TA1535 harboring pSK1002 assessed as survival at 0.063 mg/ml in absence of Sprague-Dawley rat liver S9 fraction after by SOS/umu assay relative to control; assay type: toxicity, organism-based; conditions: salmonella enterica subsp. enterica serovar typhimurium, read-out: Survival
[10] = Genotoxicity in Salmonella typhimurium TA1535 harboring pSK1002 assessed as umu gene induction at 0.063 mg/ml in absence of Sprague-Dawley rat liver S9 fraction after by SOS/umu assay relative to control; assay type: toxicity, organism-based; conditions: salmonella enterica subsp. enterica serovar typhimurium, read-out: FC
[11] = Genotoxicity in Salmonella typhimurium TA1535 harboring pSK1002 assessed as survival at 0.063 mg/ml in presence of Sprague-Dawley rat liver S9 fraction after by SOS/umu assay relative to control; assay type: toxicity, organism-based; conditions: salmonella enterica subsp. enterica serovar typhimurium, read-out: Survival
[12] = Genotoxicity in Salmonella typhimurium TA1535 harboring pSK1002 assessed as umu gene induction at 0.063 mg/ml in presence of Sprague-Dawley rat liver S9 fraction after by SOS/umu assay relative to control; assay type: toxicity, organism-based; conditions: salmonella enterica subsp. enterica serovar typhimurium, read-out: FC
[13] = Genotoxicity in Salmonella typhimurium TA1535 harboring pSK1002 assessed as umu gene induction at 0.031 mg/ml in absence of Sprague-Dawley rat liver S9 fraction after by SOS/umu assay relative to control; assay type: toxicity, organism-based; conditions: salmonella enterica subsp. enterica serovar typhimurium, read-out: FC
[14] = Genotoxicity in Salmonella typhimurium TA1535 harboring pSK1002 assessed as survival at 0.031 mg/ml in presence of Sprague-Dawley rat liver S9 fraction after by SOS/umu assay relative to control; assay type: toxicity, organism-based; conditions: salmonella enterica subsp. enterica serovar typhimurium, read-out: Survival
[15] = Genotoxicity in Salmonella typhimurium TA1535 harboring pSK1002 assessed as umu gene induction at 0.031 mg/ml in presence of Sprague-Dawley rat liver S9 fraction after by SOS/umu assay relative to control; assay type: toxicity, organism-based; conditions: salmonella enterica subsp. enterica serovar typhimurium, read-out: FC
[16] = Genotoxicity in Salmonella typhimurium TA1535 harboring pSK1002 assessed as umu gene induction at 0.016 mg/ml in absence of Sprague-Dawley rat liver S9 fraction after by SOS/umu assay relative to control; assay type: toxicity, organism-based; conditions: salmonella enterica subsp. enterica serovar typhimurium, read-out: FC
[17] = Genotoxicity in Salmonella typhimurium TA1535 harboring pSK1002 assessed as umu gene induction at 0.016 mg/ml in presence of Sprague-Dawley rat liver S9 fraction after by SOS/umu assay relative to control; assay type: toxicity, organism-based; conditions: salmonella enterica subsp. enterica serovar typhimurium, read-out: FC
[18] = Genotoxicity in Salmonella typhimurium TA1535 harboring pSK1002 assessed as survival at 0.008 mg/ml in absence of Sprague-Dawley rat liver S9 fraction after by SOS/umu assay relative to control; assay type: toxicity, organism-based; conditions: salmonella enterica subsp. enterica serovar typhimurium, read-out: Survival
[19] = Genotoxicity in Salmonella typhimurium TA1535 harboring pSK1002 assessed as umu gene induction at 0.008 mg/ml in absence of Sprague-Dawley rat liver S9 fraction after by SOS/umu assay relative to control; assay type: toxicity, organism-based; conditions: salmonella enterica subsp. enterica serovar typhimurium, read-out: FC
[20] = Genotoxicity in Salmonella typhimurium TA1535 harboring pSK1002 assessed as survival at 0.008 mg/ml in presence of Sprague-Dawley rat liver S9 fraction after by SOS/umu assay relative to control; assay type: toxicity, organism-based; conditions: salmonella enterica subsp. enterica serovar typhimurium, read-out: Survival
[21] = Genotoxicity in Salmonella typhimurium TA1535 harboring pSK1002 assessed as umu gene induction at 0.008 mg/ml in presence of Sprague-Dawley rat liver S9 fraction after by SOS/umu assay relative to control; assay type: toxicity, organism-based; conditions: salmonella enterica subsp. enterica serovar typhimurium, read-out: FC
[22] = Genotoxicity in Salmonella typhimurium TA1535 harboring pSK1002 assessed as survival at 0.004 mg/ml in absence of Sprague-Dawley rat liver S9 fraction after by SOS/umu assay relative to control; assay type: toxicity, organism-based; conditions: salmonella enterica subsp. enterica serovar typhimurium, read-out: Survival
[23] = Genotoxicity in Salmonella typhimurium TA1535 harboring pSK1002 assessed as umu gene induction at 0.004 mg/ml in absence of Sprague-Dawley rat liver S9 fraction after by SOS/umu assay relative to control; assay type: toxicity, organism-based; conditions: salmonella enterica subsp. enterica serovar typhimurium, read-out: FC
[24] = Genotoxicity in Salmonella typhimurium TA1535 harboring pSK1002 assessed as survival at 0.002 mg/ml in absence of Sprague-Dawley rat liver S9 fraction after by SOS/umu assay relative to control; assay type: toxicity, organism-based; conditions: salmonella enterica subsp. enterica serovar typhimurium, read-out: Survival
[25] = Genotoxicity in Salmonella typhimurium TA1535 harboring pSK1002 assessed as umu gene induction at 0.002 mg/ml in absence of Sprague-Dawley rat liver S9 fraction after by SOS/umu assay relative to control; assay type: toxicity, organism-based; conditions: salmonella enterica subsp. enterica serovar typhimurium, read-out: FC
[26] = Genotoxicity in Salmonella typhimurium TA1535 harboring pSK1002 assessed as umu gene induction at 0.002 mg/ml in presence of Sprague-Dawley rat liver S9 fraction after by SOS/umu assay relative to control; assay type: toxicity, organism-based; conditions: salmonella enterica subsp. enterica serovar typhimurium, read-out: FC
[27] = Genotoxicity in Salmonella typhimurium TA1535 harboring pSK1002 assessed as umu gene induction at 0.001 mg/ml in absence of Sprague-Dawley rat liver S9 fraction after by SOS/umu assay relative to control; assay type: toxicity, organism-based; conditions: salmonella enterica subsp. enterica serovar typhimurium, read-out: FC
[28] = Genotoxicity in Salmonella typhimurium TA1535 harboring pSK1002 assessed as survival at 0.001 mg/ml in presence of Sprague-Dawley rat liver S9 fraction after by SOS/umu assay relative to control; assay type: toxicity, organism-based; conditions: salmonella enterica subsp. enterica serovar typhimurium, read-out: Survival
[29] = Genotoxicity in Salmonella typhimurium TA1535 harboring pSK1002 assessed as umu gene induction at 0.001 mg/ml in presence of Sprague-Dawley rat liver S9 fraction after by SOS/umu assay relative to control; assay type: toxicity, organism-based; conditions: salmonella enterica subsp. enterica serovar typhimurium, read-out: FC

Row | SMILES | viability at 0.125 mg/ml [5] | fold induction at 0.125 mg/ml [6] | viability at 0.125 mg/ml [7] | fold induction at 0.125 mg/ml [8] | viability at 0.063 mg/ml [9] | fold induction at 0.063 mg/ml [10] | viability at 0.063 mg/ml [11] | fold induction at 0.063 mg/ml [12] | fold induction at 0.031 mg/ml [13] | viability at 0.031 mg/ml [14] | fold induction at 0.031 mg/ml [15] | fold induction at 0.016 mg/ml [16] | fold induction at 0.016 mg/ml [17] | viability at 0.008 mg/ml [18] | fold induction at 0.008 mg/ml [19] | viability at 0.008 mg/ml [20] | fold induction at 0.008 mg/ml [21] | viability at 0.004 mg/ml [22] | fold induction at 0.004 mg/ml [23] | viability at 0.002 mg/ml [24] | further results
1 | OC(CCN1CCN(c2ccc(F)cc2)CC1)c1ccc(F)c2ccccc12 (stereo not drawn) | 56.2% | 0.7 | 59.6% | 0.7 | 118% | 0.5 | 112% | 0.5 | 0.7 | 140% | 0.5 | 0.7 | 0.9 | 122% | 0.5 | 98.7% | 0.7 | 87.9% | 0.8 | 110% | IC50 (Plasmodium falciparum [1]; Plasmodium falciparum, FCR-3/Gambia, 3 h): 4.05 µM; IC50 (Plasmodium falciparum [2]; Plasmodium falciparum, 3D7): 0.43 µM; CC50 ([3]; HepG2A16 cells): 29.4 µM; selectivity ratio ([4]; HepG2A16 cells, read-out: Ratio CC50/IC50): 7; fold induction at 0.002 mg/ml [25]: 0.7; fold induction at 0.002 mg/ml [26]: 0.8; fold induction at 0.001 mg/ml [27]: 0.7; viability at 0.001 mg/ml [28]: 101%; fold induction at 0.001 mg/ml [29]: 0.9
2 | N#Cc1ccc(N2CCC(NCCC(O)c3ccc(F)c4ccccc34)CC2)c(C(F)(F)F)c1 (stereo in doubt; 72) | 62.4% | 0.2 | 91% | 0.2 | 54.7% | 0.3 | 85.2% | 0.2 | 0.7 | 35% | 0.6 | 0.8 | 0.6 | 32.9% | 0.8 | 52.9% | 1.3 | 33.3% | 0.9 | 110% | IC50 (Plasmodium falciparum [1]): 0.08 µM; IC50 (Plasmodium falciparum [2]): 0.13 µM; CC50 [3]: 6.22 µM; Ratio CC50/IC50 [4]: 78; fold induction at 0.002 mg/ml [25]: 1.3; fold induction at 0.002 mg/ml [26]: 1; fold induction at 0.001 mg/ml [27]: 1; viability at 0.001 mg/ml [28]: 121%; fold induction at 0.001 mg/ml [29]: 0.8
